From paper PMC5148670 (Journal of medicinal chemistry, 2016)
Changes are numbered by the printed parent chain. Where two headings read alike, the source gives them in different places.

Tests used:
SETD8 [1] = molecular target: T1, SETD8 (Homo sapiens, UniProt Q9NQR1); assay: Residual enzymatic activity of the purified 3-SETD8 adduct; assay type: biochemical; details: purified monomer and dimer of 3-SETD8 adduct
T1 sequence (Q9NQR1 232-393): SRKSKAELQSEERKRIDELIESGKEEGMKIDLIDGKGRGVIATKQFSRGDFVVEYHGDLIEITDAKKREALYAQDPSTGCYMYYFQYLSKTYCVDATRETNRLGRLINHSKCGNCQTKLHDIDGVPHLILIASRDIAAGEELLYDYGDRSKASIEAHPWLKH
Outline: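 SETD8 was incubated with the covalent test compound until adduct formation was complete by MS. The adduct was purified by gel filtration, giving monomer and dimer forms that interconvert. Each form was then tested in the enzymatic assay and compared with wild-type SETD8.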

[2] = system: 28 other methyltransferases; assay: Methyltransferase selectivity assays; assay type: biochemical
C311S mutant of SETD8 = molecular target: T2, C311S mutant of SETD8 (Homo sapiens, UniProt Q9NQR1, C311S); assay: Mass spectrometry of covalent modification, SETD8 C311S mutant; assay type: binding
T2 sequence (Q9NQR1 232-393 C311S): T1 sequence (Q9NQR1 232-393) with C80S
Outline: (§1)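 Catalytic domain of SETD8 (wild type, C311S or C343S; the C311S protein carried a His tag) at 7 μM was incubated with 20–200 μM test compound in water for over 3 h. Samples were analysed by electrospray LC/MS time-of-flight to detect covalent adducts. Masses of each protein without compound were recorded as controls.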

PRC2 = PRC2 (Homo sapiens, UniProt Q15910); assay: Mass spectrometry of covalent labeling, PRC2; assay type: binding
PRC2, sequence (Q15910 whole entry): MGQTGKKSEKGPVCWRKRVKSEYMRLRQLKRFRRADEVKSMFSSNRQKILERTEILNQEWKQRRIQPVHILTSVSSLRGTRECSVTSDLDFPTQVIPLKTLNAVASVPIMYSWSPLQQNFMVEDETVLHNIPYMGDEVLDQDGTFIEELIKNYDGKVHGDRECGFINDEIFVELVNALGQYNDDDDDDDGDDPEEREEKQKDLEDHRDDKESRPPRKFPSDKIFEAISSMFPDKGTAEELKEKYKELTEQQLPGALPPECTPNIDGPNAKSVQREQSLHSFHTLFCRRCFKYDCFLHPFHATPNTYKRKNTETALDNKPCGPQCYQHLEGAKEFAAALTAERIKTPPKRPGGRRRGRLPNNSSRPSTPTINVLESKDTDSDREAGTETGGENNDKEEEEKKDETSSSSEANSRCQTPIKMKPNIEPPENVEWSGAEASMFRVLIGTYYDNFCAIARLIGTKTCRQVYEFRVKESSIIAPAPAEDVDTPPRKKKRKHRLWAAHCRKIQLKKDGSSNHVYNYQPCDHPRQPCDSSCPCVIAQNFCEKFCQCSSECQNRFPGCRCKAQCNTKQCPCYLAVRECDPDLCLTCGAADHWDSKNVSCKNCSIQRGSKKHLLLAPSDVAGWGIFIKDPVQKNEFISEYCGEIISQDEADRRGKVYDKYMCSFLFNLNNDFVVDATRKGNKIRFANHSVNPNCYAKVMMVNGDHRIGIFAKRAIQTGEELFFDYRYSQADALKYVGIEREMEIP
PRC2, sequence (O75530 whole entry partner): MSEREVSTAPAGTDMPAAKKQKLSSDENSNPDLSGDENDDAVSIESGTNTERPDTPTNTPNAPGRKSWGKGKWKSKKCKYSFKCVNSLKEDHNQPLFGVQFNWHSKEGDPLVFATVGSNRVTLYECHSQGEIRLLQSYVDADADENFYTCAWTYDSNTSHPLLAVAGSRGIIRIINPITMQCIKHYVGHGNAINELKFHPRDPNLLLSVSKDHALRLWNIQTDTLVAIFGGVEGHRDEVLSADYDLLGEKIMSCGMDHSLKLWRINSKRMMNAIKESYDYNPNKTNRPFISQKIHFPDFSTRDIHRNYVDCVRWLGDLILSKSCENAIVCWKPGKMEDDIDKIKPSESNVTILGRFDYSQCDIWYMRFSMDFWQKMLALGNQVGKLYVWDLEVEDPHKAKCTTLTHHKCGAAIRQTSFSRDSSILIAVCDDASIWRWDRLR
PRC2, sequence (Q15022 whole entry partner): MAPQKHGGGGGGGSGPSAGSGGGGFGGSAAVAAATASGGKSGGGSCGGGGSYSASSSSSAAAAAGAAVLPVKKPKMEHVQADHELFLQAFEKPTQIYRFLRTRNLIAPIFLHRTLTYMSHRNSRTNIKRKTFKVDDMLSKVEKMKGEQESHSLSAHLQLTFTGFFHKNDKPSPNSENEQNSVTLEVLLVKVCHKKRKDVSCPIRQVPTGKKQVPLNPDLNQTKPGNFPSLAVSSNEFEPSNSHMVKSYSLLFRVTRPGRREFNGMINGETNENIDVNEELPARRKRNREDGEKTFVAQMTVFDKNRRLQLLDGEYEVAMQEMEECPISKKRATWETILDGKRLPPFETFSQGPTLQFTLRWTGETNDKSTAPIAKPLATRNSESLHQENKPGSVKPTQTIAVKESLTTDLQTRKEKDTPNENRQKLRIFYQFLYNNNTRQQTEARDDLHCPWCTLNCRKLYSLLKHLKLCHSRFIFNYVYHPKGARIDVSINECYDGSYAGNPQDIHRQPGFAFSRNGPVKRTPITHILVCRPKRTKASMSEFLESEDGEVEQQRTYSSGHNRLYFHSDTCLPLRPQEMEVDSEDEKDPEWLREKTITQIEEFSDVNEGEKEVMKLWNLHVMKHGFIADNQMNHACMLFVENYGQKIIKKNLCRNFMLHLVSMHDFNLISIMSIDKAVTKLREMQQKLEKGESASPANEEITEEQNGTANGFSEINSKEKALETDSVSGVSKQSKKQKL

C343S mutant of SETD8 = molecular target: T3, C343S mutant of SETD8 (Homo sapiens, UniProt Q9NQR1, C343S); assay: Mass spectrometry of covalent modification, SETD8 C343S mutant; assay type: binding
T3 sequence (Q9NQR1 232-393 C343S): T1 sequence (Q9NQR1 232-393) with C112S
Outline: as §1

SMYD2 = SMYD2 (Homo sapiens, UniProt Q9NRG4); assay: Mass spectrometry of covalent labeling, SMYD2; assay type: binding
SMYD2, sequence (Q9NRG4 whole entry, species assumed): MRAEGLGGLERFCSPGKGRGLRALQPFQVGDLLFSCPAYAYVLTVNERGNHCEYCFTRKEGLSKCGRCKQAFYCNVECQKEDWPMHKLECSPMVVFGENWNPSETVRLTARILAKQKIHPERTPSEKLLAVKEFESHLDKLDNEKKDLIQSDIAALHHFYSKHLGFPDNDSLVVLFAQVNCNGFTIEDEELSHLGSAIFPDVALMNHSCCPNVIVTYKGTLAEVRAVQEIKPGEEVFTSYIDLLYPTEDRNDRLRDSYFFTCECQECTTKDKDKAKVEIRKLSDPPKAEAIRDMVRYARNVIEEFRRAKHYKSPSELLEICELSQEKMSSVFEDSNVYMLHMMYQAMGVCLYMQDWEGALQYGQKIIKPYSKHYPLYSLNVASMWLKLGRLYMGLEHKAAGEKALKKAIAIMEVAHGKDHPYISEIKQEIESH

SMYD3 = molecular target: T4, SMYD3 (Homo sapiens, UniProt Q9H7B4); assay: Mass spectrometry of covalent labeling, SMYD3; assay type: binding
T4 sequence (Q9H7B4 1-428): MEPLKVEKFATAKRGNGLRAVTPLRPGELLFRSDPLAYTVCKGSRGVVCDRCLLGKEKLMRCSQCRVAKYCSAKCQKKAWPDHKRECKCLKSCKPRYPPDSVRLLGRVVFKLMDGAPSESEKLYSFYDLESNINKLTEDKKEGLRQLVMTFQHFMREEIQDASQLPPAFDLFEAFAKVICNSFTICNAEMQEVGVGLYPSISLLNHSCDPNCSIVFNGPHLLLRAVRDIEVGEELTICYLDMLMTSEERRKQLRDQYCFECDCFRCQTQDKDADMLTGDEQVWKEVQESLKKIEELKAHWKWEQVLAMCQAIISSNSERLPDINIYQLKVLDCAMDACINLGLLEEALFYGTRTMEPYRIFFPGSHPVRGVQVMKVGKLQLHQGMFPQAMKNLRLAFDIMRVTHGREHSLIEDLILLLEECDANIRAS

SETD8 [3] = molecular target: T1, SETD8; assay: Mass spectrometry of covalent modification, wild-type SETD8; assay type: binding; details: for covalent adduct formation by MS: purified SETD8 with full SET domain, 3 hours incubation
Outline: as §1

SETD8 [4] = molecular target: T1, SETD8; assay: SETD8 scintillation proximity assay; assay type: biochemical
[5] = system: H4K20me mark in HeLa cells; assay: H4K20me mark in HeLa cells; assay type: cell-based; details: up to 10μM
SETD8 [6] = details: cited from earlier work

C=CC(=O)NCCCNc1nc(N2CCCC2)nc2cc(OC)c(OC)cc12 [compound 3, N-(3-((6,7-Dimethoxy-2-(pyrrolidin-1-yl)quinazolin-4-yl)amino)propyl)acrylamide]
enzymatic activity retained by adduct relative to wild-type SETD8 (SETD8 [1]): about 10%
selectivity for SETD8 over other methyltransferases [2]: selective for SETD8 over 30 other methyltransferases
selectivity for SETD8 over other methyltransferases ([2]; listed as MS453): selective for SETD8 against 28 other methyltransferases
covalent adduct formation by MS (C311S mutant of SETD8): did not form an adduct
labeling by MS analysis (PRC2): no labeling
covalent adduct formation by MS (C343S mutant of SETD8): formed a single-modified adduct
labeling by MS analysis (SMYD2): no labeling
labeling by MS analysis (SMYD3): no labeling
covalent modification of SETD8 in presence of glutathione (SETD8 [3]; 5 mM glutathione (GSH)): not affected
covalent adduct formation by MS (SETD8 [3]): efficiently forms a single-modified covalent adduct
Hillslope (SETD8 [4]; incubation with SETD8 for 1 or 5 hours, both incubation times): 1.2
reduction in the H4K20me mark [5]: did not observe significant reduction

C=CC(=O)NCCCN(C)c1nc(N2CCCC2)nc2cc(OC)c(OC)cc12 [compound 4, N-(3-((6,7-Dimethoxy-2-(pyrrolidin-1-yl)quinazolin-4-yl)(methyl)amino)propyl)acrylamide]
covalent adduct formation by MS (SETD8 [3]): did not covalently modify SETD8
activity in the SETD8 biochemical assay (SETD8 [4]): inactive

nauhoic acid A
mechanism of action (SETD8 [6]): SAM-competitive
IC50 (SETD8 [6]; read-out: potency in vitro): 6.5 µM
